Experimental data: ChEMBL document CHEMBL1123716, “Synthesis and tumor uptake of 5-halo-1-(2'-fluoro-2'-deoxy-beta-D-ribofuranosyl)[2-14C]uracils” (J Med Chem, 1987)

What was measured:
Mus musculus [1] = experiment: Tissue distribution in BDF1 female mice bearing an implanted lewis lung tumor after intravenous injection in kidney at 0.5 h.; format: ADME, organism-based; conditions: in vivo
Summary of the method: (§1)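 Female BDF1 mice (18–20 g) with implanted Lewis lung tumor received the 2-14C compound by tail vein, 23–193 kBq in normal saline, reconstituted from a dry film just before use. Animals were killed at set times and tissues taken for 14C counting by combustion and liquid scintillation. Values are percent injected dose per gram wet tissue, mean ± standard deviation, six animals.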

Mus musculus [2] = experiment: Tissue distribution in BDF1 female mice bearing an implanted lewis lung tumor after intravenous injection in heart at 1 h.; format: ADME, organism-based; conditions: in vivo; summary of the method: as §1
Mus musculus [3] = experiment: Tissue distribution in BDF1 female mice bearing an implanted lewis lung tumor after intravenous injection in skin at 1 h.; format: ADME, organism-based, Skin of body; conditions: in vivo
Summary of the method: (§2)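 Female BDF₁ mice (18–20 g) carrying transplanted Lewis lung tumor received 23–193 kBq of the [2-¹⁴C]-labeled nucleoside in normal saline via tail vein. The compound was stored as a dry film and reconstituted just before use. Animals were killed at set times, and tissue ¹⁴C was measured by combustion and liquid scintillation. Values are mean ± SD % injected dose per gram of wet tissue, n = 6.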

Mus musculus [4] = experiment: Tissue distribution in BDF1 female mice bearing an implanted lewis lung tumor after intravenous injection in spleen at 24 h.; format: ADME, organism-based; conditions: in vivo; summary of the method: as §2
Mus musculus [5] = experiment: Tissue distribution in BDF1 female mice bearing an implanted lewis lung tumor after intravenous injection in git(Section of intestine) at 1 h.; format: ADME, organism-based; conditions: in vivo; summary of the method: as §1
Mus musculus [6] = experiment: Tissue distribution in BDF1 female mice bearing an implanted lewis lung tumor after intravenous injection in heart at 8 h.; format: ADME, organism-based; conditions: in vivo; summary of the method: as §1
Mus musculus [7] = experiment: Tissue distribution in BDF1 female mice bearing an implanted lewis lung tumor after intravenous injection in heart at 0.5 h.; format: ADME, organism-based; conditions: in vivo; summary of the method: as §1
Mus musculus [8] = experiment: Tissue distribution in BDF1 female mice bearing an implanted lewis lung tumor after intravenous injection in tumor at 4 h.; format: ADME, organism-based; conditions: in vivo
Summary of the method: (§3)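 Female BDF1 mice (18–20 g) carrying a transplanted Lewis lung tumor were given 23–193 kBq of the [2-14C]-labelled nucleoside in normal saline by tail vein. Animals were killed at set times. Tissue 14C was counted by liquid scintillation, after combustion or directly. Values are percent of injected dose per gram wet tissue, as mean ± standard deviation of six animals.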

Mus musculus [9] = experiment: Tissue distribution in BDF1 female mice bearing an implanted lewis lung tumor after intravenous injection in muscle at 24 h.; format: ADME, organism-based; conditions: in vivo; summary of the method: as §2
Mus musculus [10] = experiment: Radioactive constituent in urine at 8 hr time interval after intravenous injection into BDF1 female mice bearing lewis lung tumor; format: ADME, organism-based; conditions: in vivo
Summary of the method: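 Radiolabeled nucleoside given in normal saline by tail vein, 23–193 kBq per mouse, to female BDF1 mice (18–20 g) carrying transplanted Lewis lung tumor. Urine was collected when the animals were killed. Components were identified by reverse-phase HPLC with UV at 256 nm on urine spiked with reference compounds, matched to liquid scintillation counts of the eluate. Each is reported as a percent of total urine radioactivity.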

Mus musculus [11] = experiment: Tissue distribution in BDF1 female mice bearing an implanted lewis lung tumor after intravenous injection in kidney at 8 h.; format: ADME, organism-based; conditions: in vivo; summary of the method: as §2
Mus musculus [12] = experiment: Tissue distribution in BDF1 female mice bearing an implanted lewis lung tumor after intravenous injection in blood at 8 h.; format: ADME, organism-based; conditions: in vivo; summary of the method: as §1
Mus musculus [13] = experiment: Tissue distribution in BDF1 female mice bearing an implanted lewis lung tumor after intravenous injection in muscle at 1 h.; format: ADME, organism-based; conditions: in vivo; summary of the method: as §2
Mus musculus [14] = experiment: Tissue distribution in BDF1 female mice bearing an implanted lewis lung tumor after intravenous injection in muscle at 0.25 h.; format: ADME, organism-based; conditions: in vivo; summary of the method: as §2
Mus musculus [15] = experiment: Tissue distribution in BDF1 female mice bearing an implanted lewis lung tumor after intravenous injection in lung at 0.5 h.; format: ADME, organism-based; conditions: in vivo; summary of the method: as §2
Mus musculus [16] = experiment: Radioactive constituent of 5-fluorouracil in urine at 2 hr time interval after intravenous injection into BDF1 female mice bearing lewis lung tumor; conditions: in vivo
Mus musculus [17] = experiment: Tissue distribution in BDF1 female mice bearing an implanted lewis lung tumor after intravenous injection in muscle at 0.5 h.; format: ADME, organism-based; conditions: in vivo; summary of the method: as §2
Mus musculus [18] = experiment: Tissue distribution in BDF1 female mice bearing an implanted lewis lung tumor after intravenous injection in blood at 2 h.; format: ADME, organism-based; conditions: in vivo; summary of the method: as §1
Mus musculus [19] = experiment: Tissue distribution in BDF1 female mice bearing an implanted lewis lung tumor after intravenous injection in liver at 0.5 h.; format: ADME, organism-based; conditions: in vivo; summary of the method: as §2
Mus musculus [20] = experiment: Tissue distribution in BDF1 female mice bearing an implanted lewis lung tumor after intravenous injection in git(Section of intestine) at 2 h.; format: ADME, organism-based; conditions: in vivo; summary of the method: as §1
[21] = Total urine activity excreted at 4 hr was estimated from the measurement of loss of tissue activity; format: ADME, tissue-based
Mus musculus [22] = experiment: Tissue distribution in BDF1 female mice bearing an implanted lewis lung tumor after intravenous injection in muscle at 4 h.; format: ADME, organism-based; conditions: in vivo; summary of the method: as §2
Mus musculus [23] = experiment: Tissue distribution in BDF1 female mice bearing an implanted lewis lung tumor after intravenous injection in heart at 24 h.; format: ADME, organism-based; conditions: in vivo; summary of the method: as §1
Mus musculus [24] = experiment: Tissue distribution in BDF1 female mice bearing an implanted lewis lung tumor after intravenous injection in lung at 0.25 h.; format: ADME, organism-based; conditions: in vivo; summary of the method: as §2
Mus musculus [25] = experiment: Tissue distribution in BDF1 female mice bearing an implanted lewis lung tumor after intravenous injection in spleen at 2 h.; format: ADME, organism-based; conditions: in vivo; summary of the method: as §2
Mus musculus [26] = experiment: Tissue distribution in BDF1 female mice bearing an implanted lewis lung tumor after intravenous injection in lung at 24 h.; format: ADME, organism-based; conditions: in vivo; summary of the method: as §2
Mus musculus [27] = experiment: Tissue distribution in BDF1 female mice bearing an implanted lewis lung tumor after intravenous injection in kidney at 1 h.; format: ADME, organism-based; conditions: in vivo; summary of the method: as §1
[28] = Total urine activity excreted at 2 hr was estimated from the measurement of loss of tissue activity; format: ADME, tissue-based
Mus musculus [29] = experiment: Tissue distribution in BDF1 female mice bearing an implanted lewis lung tumor after intravenous injection in heart at 4 h.; format: ADME, organism-based; conditions: in vivo; summary of the method: as §1
Mus musculus [30] = experiment: Tissue distribution in BDF1 female mice bearing an implanted lewis lung tumor after intravenous injection in blood at 24 h.; format: ADME, organism-based; conditions: in vivo; summary of the method: as §1
Mus musculus [31] = experiment: Tissue distribution in BDF1 female mice bearing an implanted lewis lung tumor after intravenous injection in git(Section of intestine) at 8 h.; format: ADME, organism-based; conditions: in vivo; summary of the method: as §1
Mus musculus [32] = experiment: Tissue distribution in BDF1 female mice bearing an implanted lewis lung tumor after intravenous injection in kidney at 24 h.; format: ADME, organism-based; conditions: in vivo; summary of the method: as §2
Mus musculus [33] = experiment: Tissue distribution in BDF1 female mice bearing an implanted lewis lung tumor after intravenous injection in stomach at 8 h.; format: ADME, organism-based; conditions: in vivo; summary of the method: as §3
Mus musculus [34] = experiment: Tissue distribution in BDF1 female mice bearing an implanted lewis lung tumor after intravenous injection in skin at 0.25 h.; format: ADME, organism-based, Skin of body; conditions: in vivo; summary of the method: as §2
Mus musculus [35] = experiment: Tissue distribution in BDF1 female mice bearing an implanted lewis lung tumor after intravenous injection in tumor at 2 h.; format: ADME, organism-based; conditions: in vivo; summary of the method: as §3
Mus musculus [36] = experiment: Tissue distribution in BDF1 female mice bearing an implanted lewis lung tumor after intravenous injection in bone at 1 h.; format: ADME, organism-based; conditions: in vivo; summary of the method: as §1
Mus musculus [37] = experiment: Tissue distribution in BDF1 female mice bearing an implanted lewis lung tumor after intravenous injection in spleen at 1 h.; format: ADME, organism-based; conditions: in vivo; summary of the method: as §2
Mus musculus [38] = experiment: Tissue distribution in BDF1 female mice bearing an implanted lewis lung tumor after intravenous injection in kidney at 0.25 h; format: ADME, organism-based; conditions: in vivo; summary of the method: as §1
Mus musculus [39] = experiment: Tissue distribution in BDF1 female mice bearing an implanted lewis lung tumor after intravenous injection in stomach at 0.5 h. Value in parentheses is organ to tumor ratio; format: ADME, organism-based; conditions: in vivo
Summary of the method: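 Female BDF₁ mice (18–20 g) with implanted Lewis lung tumor were given 23–193 kBq of the [2-¹⁴C] nucleoside in normal saline by tail vein. Tissue ¹⁴C was counted by combustion and liquid scintillation, with n = 6 per time point. The organ-to-tumor ratio was derived from the % injected dose per gram of wet tissue in the organ and in the tumor.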

Row | Tissue distribution (Mus musculus [1]) | Tissue distribution (Mus musculus [2]) | Tissue distribution (Mus musculus [3]) | Tissue distribution (Mus musculus [4]) | Tissue distribution (Mus musculus [5]) | Tissue distribution (Mus musculus [6]) | Tissue distribution (Mus musculus [7]) | Tissue distribution (Mus musculus [8]) | Tissue distribution (Mus musculus [9]) | Tissue distribution (Mus musculus [11]) | Tissue distribution (Mus musculus [12]) | Tissue distribution (Mus musculus [13]) | Tissue distribution (Mus musculus [15]) | Tissue distribution (Mus musculus [17]) | Tissue distribution (Mus musculus [18]) | Tissue distribution (Mus musculus [19]) | Tissue distribution (Mus musculus [20]) | Tissue distribution (Mus musculus [22]) | Tissue distribution (Mus musculus [23]) | Tissue distribution (Mus musculus [24]) | also measured | SMILES
1 | 21.9 | 0.58 | 0.43 | 0.03 | 0.71 | 0.009 | 1.71 | 0.16 | 0.004 | 0.02 | 0.01 | 0.37 | 1.43 | 1.06 | 0.06 | 1.54 | 0.11 | 0.02 | 0.005 | 3.37 | Total radioactivity (Mus musculus [10]): 52.4%; Tissue distribution (Mus musculus [14]): 2.48; Total radioactivity (Mus musculus [16]): 2.8%; Total urine activity [21]: 0.8%; Tissue distribution (Mus musculus [25]): 0.29; Tissue distribution (Mus musculus [26]): 0.005; Tissue distribution (Mus musculus [27]): 8.21; Total urine activity [28]: 30%; Tissue distribution (Mus musculus [29]): 0.02; Tissue distribution (Mus musculus [30]): 0.01; Tissue distribution (Mus musculus [31]): 0.02; Tissue distribution (Mus musculus [32]): 0.01; Tissue distribution (Mus musculus [33]): 0.01; Tissue distribution (Mus musculus [34]): 3.3; Tissue distribution (Mus musculus [35]): 0.49; Tissue distribution (Mus musculus [36]): 0.35; Tissue distribution (Mus musculus [37]): 1.44 | O=c1[nH]c(=O)n([C@H]2O[C@@H](CO)[C@H](O)[C@H]2F)cc1F
2 | 23.2 | 0.53 | 0.36 | 0.06 | 0.38 | 0.03 | 1.56 | 0.23 | 0.01 | 0.09 | 0.03 | 0.27 | 1.41 | 0.78 | 0.18 | 1.43 | 0.17 | 0.05 | 0.02 | 2.73 | Tissue distribution (Mus musculus [38]): 36.2; Tissue distribution (Mus musculus [25]): 0.34; Tissue distribution (Mus musculus [26]): 0.01; Tissue distribution (Mus musculus [27]): 7.28; Tissue distribution (Mus musculus [39]): 0.75; Tissue distribution (Mus musculus [29]): 0.06; Tissue distribution (Mus musculus [30]): 0.01; Tissue distribution (Mus musculus [31]): 0.04; Tissue distribution (Mus musculus [32]): 0.03; Tissue distribution (Mus musculus [33]): 0.05; Tissue distribution (Mus musculus [35]): 0.34; Tissue distribution (Mus musculus [36]): 0.17; Tissue distribution (Mus musculus [37]): 0.48 | O=c1[nH]c(=O)n([C@H]2O[C@@H](CO)[C@H](O)[C@H]2F)cc1Cl
